INS promoter inh: inhibitors of insulin promoter-driven GFP, primary screen, imaging, TRM-6 cells (human fetal islet line), eGFP reporter, cell count. reporter expression induced with tamoxifen. inhibition, % at 2 µM. 0.9% of 130,000 active. AID 1273, 2008;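 active = inhibition above the mean plus 3 SD, with well images judged a real hit on visual review, cut at about 60% in these data, passing the limit was not always enough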
HMGR II inh: inhibitors of E. faecalis class II HMGR, primary screen, biochemical, Enterococcus faecalis; HMG-CoA reductase (Enterococcus faecalis, mvaE); purified E. faecalis HMGR, NADPH absorbance 340 nm kinetic; inhibition, % at 10 µM; 0.41% of 190,000 active;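 active = inhibition above a set limit, the median over all tested compounds plus 3 SD, cut at about 9.5% in these data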;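 note: enzyme runs in reverse so mevalonate oxidation gives rising NADPH absorbance; 0% = complete reaction with DMSO and 100% = background rate lacking mevalonate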
RAM network inh: inhibitors of the yeast RAM network, primary screen, dse1pr::URA3 reporter, 5-FOA selection; S. cerevisiae dse1pr::URA3 reporter, 5-FOA growth OD615, 2 d; analog-sensitive cbk1-as2 kinase mutant strain; AID 868, 2007; 1.8% of 190,000 active; inhibition, % at 50 µM;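 active = inhibition above a set limit, 3 SD over mean compound inhibition, cut at about 8.4% in these data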;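 note: 0% = DMSO-only wells with no growth and 100% = 10 µM 1-NA-PP1 full growth; inhibition rescues growth on 5-FOA so higher OD means more RAM inhibition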
BB579 growth dn: growth inhibitors of yeast BB579 in restrictive medium, primary screen, yeast lifespan-shortening project, S. cerevisiae; OD615, 48 h; inhibition, % at 10 µM; 0.51% of 140,000 active;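 active = inhibition above a set limit, 3 SD over the mean compound inhibition, cut at about 44% in these data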
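Test system: DeaD yeast strain BB579 / Buffer or medium: restrictive glucose-based CSMM-D medium / Doses: single 10 µM dose / Schedule: 4 h cell preincubation, 48 h compound exposure, 30 °C humidified / Technique: culture absorbance at 615 nm / Controls: amphotericin B positive control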
Yeast lifespan up: compounds extending yeast replicative lifespan, primary screen, S. cerevisiae, OD615. 0.68% of 130,000 active. inhibition of the nicotinamide effect, % at 10 µM. AID 775, 2007. S. cerevisiae growth with nicotinamide; deaD strain in restrictive glucose medium;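 active = inhibition above a set limit, placed 3 SD over the median of all compounds, cut at about 26% in these data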;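 note: 0% = nicotinamide-treated wells and 100% = cells grown without nicotinamide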
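Test system: DeaD-strain S. cerevisiae / Buffer or medium: restrictive glucose medium / Also added: nicotinamide 1.5 mM / Doses: one concentration, 10 µM, DMSO 0.25% / Schedule: 48 h at 30 °C / Signal: OD615 measurement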
RAM 5-FOA: 5-FOA growth of efflux-deficient control yeast, dose response, counter-screen for RAM network inhibitor project, S. cerevisiae, OD615; shares compounds with RAM network inh; S. cerevisiae efflux-deficient reporter strain, 5-FOA growth OD615, 2 days; max inhibition, %; 1,200 tested, under 10 active; AID 1305, 2008; call rule not given here;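 note: plate controls were vehicle for no effect and reference inhibitor for full effect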
Numbers without * were called inactive. Most compounds without a hit are left out; they make up all but 3.7% or so of the library.

How did COc1cccc(C(=O)C2CN(c3ccccc3)CC2c2ccc(Cl)cc2)c1 (stereo not given) do in these assays?
INS promoter inh: 3; HMGR II inh: -6; RAM network inh: 15*; BB579 growth dn: -29; Yeast lifespan up: 5; RAM 5-FOA: 6

How did O=C(C1CC1)N(Cc1ccco1)c1nc(-c2ccccc2)cs1 do in these assays?
INS promoter inh: -3; HMGR II inh: 2; RAM network inh: 12*; BB579 growth dn: -13; Yeast lifespan up: -16; RAM 5-FOA: 3

What do the screens show for `CCOC(=O)c1cnc(SC)nc1Oc1cccc(NC(=O)c2ccc(C)cc2)c1`?
INS promoter inh: 18; HMGR II inh: 0; RAM network inh: 18*; BB579 growth dn: -52; Yeast lifespan up: 5; RAM 5-FOA: 5

What do the screens show for `CO/N=C(\C(=O)O)c1csc(NN=C(C)C)n1`?
INS promoter inh: -33; HMGR II inh: -5; RAM network inh: 1

How did COc1ccccc1C(=O)Nc1ccc2c(c1)nc(CN1CCCCC1)n2C do in these assays?
HMGR II inh: -5; RAM network inh: 1

How did Cc1cc(C)nc(N2N=C(CSc3ccc(Cl)cc3)CC2=O)n1 do in these assays?
INS promoter inh: -15; HMGR II inh: -2; RAM network inh: 13*; RAM 5-FOA: 1

What do the screens show for `COc1ccc(C(=O)NC2(C(F)(F)F)NC(=O)N(CCCc3ccccc3)C2=O)cc1OC` (stereo not given)?
INS promoter inh: 50; HMGR II inh: -3; RAM network inh: 3; BB579 growth dn: -24; Yeast lifespan up: 3

How did Cc1cc2cc3c(cc2nc1SCC(=O)N1c2ccccc2CC1C)OCO3 (stereo not given) do in these assays?
INS promoter inh: -431; HMGR II inh: 0; RAM network inh: 4; BB579 growth dn: -44

How did CNC(=O)c1ccc(=O)n(Cc2cccc(C(F)(F)F)c2)c1 do in these assays?
HMGR II inh: -1; RAM network inh: -1

How did CCOC(=O)C1=C(O)/C(=C/c2ccc(OCC(=O)O)c(OC)c2)SC1=Nc1ccc(OC)cc1 do in these assays?
INS promoter inh: 17; HMGR II inh: 0; RAM network inh: 14*; BB579 growth dn: -35; Yeast lifespan up: 5; RAM 5-FOA: 9

How did O=C(CN(C(=O)CSc1nnc(COc2ccccc2)o1)c1ccc(F)cc1)NC1CCCC1 do in these assays?
HMGR II inh: 1; RAM network inh: 15*; BB579 growth dn: -37; Yeast lifespan up: 5; RAM 5-FOA: 2

What do the screens show for `O=C(NCCC1=CCCCC1)c1ccc(Cl)cc1`?
HMGR II inh: -4; RAM network inh: 0

Results for O=C(Nc1ccc(Cl)cc1C(F)(F)F)c1ccccc1 ?
HMGR II inh: -2; RAM network inh: 2; BB579 growth dn: -20; Yeast lifespan up: -3

How did O=C(NNC(=O)C1CCCCC1)c1ccc(Br)cc1 do in these assays?
HMGR II inh: 0; RAM network inh: 3

How did CCOc1ccc(N(CC(=O)NCCC2=CCCCC2)S(=O)(=O)c2ccccc2)cc1 do in these assays?
HMGR II inh: 3; RAM network inh: 6

How did CCCOC(=O)c1ccc(NC(=O)c2c(Cl)ccc(Cl)c2OC)cc1 do in these assays?
INS promoter inh: -6; HMGR II inh: 2; RAM network inh: 12*; BB579 growth dn: -61; Yeast lifespan up: -2; RAM 5-FOA: 2

How did COc1cccc(N/C(SCc2ccccc2F)=C(/C#N)C(=O)NCc2cccs2)c1 do in these assays?
INS promoter inh: -6; HMGR II inh: -11; RAM network inh: 16*; BB579 growth dn: -29; Yeast lifespan up: 11; RAM 5-FOA: 3

What do the screens show for `S=C(Nc1ccccc1)N1CCn2c(nc3ccccc32)C1`?
HMGR II inh: 8; RAM network inh: 2

How did O=C(C1=C[C@H](c2csc3ccccc23)C[C@H](OCc2ccc(CO)cc2)O1)N1CCOCC1 do in these assays?
HMGR II inh: 0; RAM network inh: 14*; RAM 5-FOA: 1

Results for CCOC(=O)c1cnc(SC)nc1Nc1cccc(F)c1 ?
INS promoter inh: 54; HMGR II inh: -3; RAM network inh: 16*; BB579 growth dn: -20; Yeast lifespan up: -10; RAM 5-FOA: 2

Results for CC(C(=O)NCc1ccc(F)cc1)c1ccc([N+](=O)[O-])cc1 (stereo not given) ?
HMGR II inh: -6; RAM network inh: 4

How did CCN1/C(=C/C=C/C=C/c2sc3ccccc3[n+]2CC)Sc2ccccc21 do in these assays?
INS promoter inh: -355; HMGR II inh: -3; RAM network inh: 22*; BB579 growth dn: 84*; Yeast lifespan up: 14; RAM 5-FOA: 9

What do the screens show for `COc1cc(CC(NC(C)=O)C(=O)NC2CCN(c3c(Cc4ccccc4)c(C)nc4ncnn34)CC2)cc(OC)c1` (stereo not given)?
INS promoter inh: 17; HMGR II inh: -5; RAM network inh: 14*; BB579 growth dn: -32; Yeast lifespan up: 10; RAM 5-FOA: 3

What do the screens show for `Cc1ccc(C(=O)Nc2cc(Cl)ccc2N2CCCCC2)s1`?
INS promoter inh: -17; HMGR II inh: -4; RAM network inh: 14*; BB579 growth dn: -12; Yeast lifespan up: -6; RAM 5-FOA: 2

Results for Cc1cc(C)c(S(=O)(=O)Nc2ccc3c(c2)CCC3)c(C)c1 ?
INS promoter inh: -15; HMGR II inh: -5; RAM network inh: 13*; BB579 growth dn: -20; Yeast lifespan up: 11; RAM 5-FOA: 3

Results for COCc1cc(C)nc(SCC(=O)Oc2ccc(Cl)cc2)c1C#N ?
INS promoter inh: -12; HMGR II inh: -2; RAM network inh: 3

What do the screens show for `CN(c1ccc(C(=O)NCCSCc2ccc(Cl)cc2)cc1)S(=O)(=O)c1ccccc1`?
INS promoter inh: -16; HMGR II inh: -5; RAM network inh: 20*; BB579 growth dn: -46; Yeast lifespan up: 6; RAM 5-FOA: 3

How did CC(C)Cn1c(-c2cccs2)nc2nc3ccccc3nc21 do in these assays?
HMGR II inh: -6; RAM network inh: 0; BB579 growth dn: -31; Yeast lifespan up: -20

How did CC(C)N1CCC(N2CCN(CCCn3cccn3)CC2CCO)CC1 (stereo not given) do in these assays?
HMGR II inh: 3; RAM network inh: 2

What do the screens show for `CC(C)OCCCNC(=O)c1c(N)n(/N=C/c2ccccn2)c2nc3ccccc3nc12`?
HMGR II inh: -5; RAM network inh: 12*; BB579 growth dn: -13; Yeast lifespan up: -10; RAM 5-FOA: 8
